Sampled rows, rich in hits. Any-hit rate of the full collection: about 3.7%.
UPR CHOP act – apoptotic UPR (CHOP) activation | CHO-CHOP luciferase reporter, luminescence; percent of tunicamycin response over DMSO baseline | AID 449763 | 330,000 compounds, 0.34% hits | activation, % at 10 µM;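 active = at 10 µM dose, activation of 40% or more, normalized to positive control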;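 also: 100% = tunicamycin at 10 µg/mL and 0% = DMSO alone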
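measured by = luciferase luminescence | assay system = CHO-CHOP cells, stable luciferase reporter of PERK-eIF2a-CHOP signalling | amount = 500 reporter cells seeded per well | timing = 6 h compound exposure at 37 °C after overnight seeding | controls = positive tunicamycin 10 µg/mL, negative DMSO alone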
UPR XBP1 act – adaptive UPR (XBP1) activation. CHO-XBP1 luciferase reporter, IRE1-XBP1 UPR activation, luminescence; percent of tunicamycin response, DMSO as zero. activation, % at 20 µM. 330,000 compounds, 0.33% hits. AID 463104;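 active = versus positive control, 20 µM dose yields 30% or more activation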;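 also: 100% = tunicamycin at 10 µg/mL and 0% = DMSO only wells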
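incubation = overnight seeding at 37 °C, 6 h compound treatment at 37 °C | assay system = CHO-XBP1 cells stably carrying IRE1-XBP1-driven luciferase reporter | input = 1000 cells per well | detection = luciferase luminescence | dosing = single point, 20 µM final compound, 1% DMSO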
B2AR ag – agonists of human beta-2 adrenergic receptor inducing internalization; P07550; 340,000 compounds, 0.43% hits; AID 504454; response, % (test concentration not listed); Am2.2-beta2AR cells, FAP receptor internalization, flow cytometry;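 active = response above a set limit, near 3 SD of response in nonfluorescent compounds, cut at about 42% in these data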
Mdm2 ligase inh – Mdm2 E3 ligase (human) inhibition; cell-based MDM2 ubiquitination luciferase reporter, 2 h; 0 = plate control, 100 = twice control, blank-subtracted; signal enhancement, % at 5 µM; 210,000 compounds, 0.11% hits; AID 1230;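 active = signal enhancement of 30% or more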;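 also: luminescence tracks abundance of the self-degrading MDM2-luciferase fusion protein; higher signal means inhibition of MDM2 E3 ligase activity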
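Assay system: mammalian cells stably expressing self-ubiquitinating, self-degrading MDM2 E3–luciferase fusion. Quantity: 2000 cells in each well. Medium: DMEM culture medium. Compound dosing: single-point 5 µM. Timing: cell settling 4 h, compound treatment 2 h, both 37 °C. Technique: luciferase luminescence. Read-out basis: percent signal gain over controls, blank-subtracted. Benchmarks: plate controls and plate blanks.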
Mdm2 MdmX PPI – inhibitors of human Mdm2/MdmX interaction; inhibition, % at 8 µM; 330,000 compounds, 3% hits; O15151+Q00987; SaOS-2 split-luciferase Mdm2/MdmX complementation, luminescence;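 active = inhibition of at least 50% at 8 µM in the primary screen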
Target sequence (O15151 whole entry, looked up): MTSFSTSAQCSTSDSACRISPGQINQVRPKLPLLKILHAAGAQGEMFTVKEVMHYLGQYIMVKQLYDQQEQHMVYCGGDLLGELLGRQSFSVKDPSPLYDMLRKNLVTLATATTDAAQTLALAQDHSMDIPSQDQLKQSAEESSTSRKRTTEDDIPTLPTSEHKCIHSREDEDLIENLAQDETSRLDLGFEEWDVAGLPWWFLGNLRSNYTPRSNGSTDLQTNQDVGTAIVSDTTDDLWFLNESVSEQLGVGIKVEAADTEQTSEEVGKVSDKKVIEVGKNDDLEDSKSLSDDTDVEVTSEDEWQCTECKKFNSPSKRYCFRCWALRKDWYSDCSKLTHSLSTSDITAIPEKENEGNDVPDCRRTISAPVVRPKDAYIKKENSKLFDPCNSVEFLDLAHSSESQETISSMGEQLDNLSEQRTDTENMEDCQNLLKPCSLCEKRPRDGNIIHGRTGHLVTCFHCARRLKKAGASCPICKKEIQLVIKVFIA
Target sequence (Q00987 whole entry, looked up): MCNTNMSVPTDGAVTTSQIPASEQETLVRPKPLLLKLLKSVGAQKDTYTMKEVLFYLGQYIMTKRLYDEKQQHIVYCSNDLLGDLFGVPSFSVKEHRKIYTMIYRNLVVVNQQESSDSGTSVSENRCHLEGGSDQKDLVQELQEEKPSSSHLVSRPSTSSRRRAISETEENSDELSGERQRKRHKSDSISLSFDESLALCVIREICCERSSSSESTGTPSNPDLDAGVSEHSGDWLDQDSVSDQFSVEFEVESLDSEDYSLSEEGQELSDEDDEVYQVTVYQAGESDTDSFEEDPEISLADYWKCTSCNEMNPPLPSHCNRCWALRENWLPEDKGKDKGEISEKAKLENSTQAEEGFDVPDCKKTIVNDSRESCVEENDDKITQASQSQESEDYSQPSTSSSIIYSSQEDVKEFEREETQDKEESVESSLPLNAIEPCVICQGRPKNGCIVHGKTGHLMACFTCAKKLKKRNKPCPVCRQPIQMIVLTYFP
Dynein transport – dynein cargo transport inhibition; 220,000 compounds, 0.47% hits; z-score, hits read low; 3617.4 mouse cells, GR-EGFP nuclear translocation imaging; test concentration mostly 20 µM; stimulated with dexamethasone, 1 µM; active compounds read low;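 active = plate z-score of nuclear minus cytoplasmic receptor signal below a set negative limit, without overly bright fluorescence or cell loss, cut at about -3.5 in these data, passing the limit was not always enough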;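 also: z-score of nuclear minus cytoplasmic ring GR-EGFP intensity difference per well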
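Buffer or medium: tetracycline-free induction medium containing charcoal-stripped FBS / Reagent: dexamethasone agonist, 1.0 µM final, for 30 min / Technique: automated 10x imaging of fixed Hoechst-stained cells / Times: induction 48 h, compound 1 h, agonist 30 min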
UPR CHOP confirm – confirmation of apoptotic unfolded protein response (CHOP) activators | shares compounds with UPR CHOP act | CHO-CHOP cells, CHOP-luciferase reporter luminescence; percent of tunicamycin response, DMSO as zero | activation, % at 10 µM | 1,000 compounds, 64% hits | AID 463112; in the data active = activation above about 33%;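 also: 0% = DMSO wells and 100% = tunicamycin 10 µg/mL wells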
UPR XBP1 confirm – adaptive UPR (XBP1) activation, confirmed | 1,000 compounds, 63% hits | AID 485299 | CHO-XBP1 IRE1-XBP1 luciferase reporter, luminescence | activation, % at 20 µM | shares compounds with UPR XBP1 act;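 active = reporter signal at least 30% of the positive control's activation in two or more of four replicate wells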;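 also: plate controls were DMSO negative control for no effect and tunicamycin 10 µg/mL positive control for full effect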
Mdm2 MdmX conf – confirmation of human Mdm2/MdmX interaction inhibitors | shares compounds with Mdm2 MdmX PPI | Mdm2-MdmX binding, luminescent assay | inhibition, % at 8 µM | 10,000 compounds, 55% hits | AID 489028; in the data active = inhibition above about 40%
FLuc counter – inhibits full-length luciferase, flagging false Mdm2/MdmX hits; shares compounds with Mdm2 MdmX PPI; SaOS-2 full-length luciferase counterscreen, luminescence; inhibition, % at 8 µM; 6,200 compounds, 77% hits; AID 504607;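 active = mean inhibition at 8 µM reaching about 37%, which flags the compound as non-specific, limit read from the data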;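 also: p53-null SaOS-2 cells with luciferase driven by a doxycycline-inducible promoter; compound on cells about two nights before reading with doxycycline added after day one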
* marks the source's active call; other numbers are inactive results; / = no result given.

SMILES	UPR CHOP act	UPR XBP1 act	B2AR ag	Mdm2 ligase inh	Mdm2 MdmX PPI	Dynein transport	UPR CHOP confirm	UPR XBP1 confirm	others
CCN(CC)S(=O)(=O)N1CCC(C(=O)N2CCC3(CC2)OCCO3)CC1	-0.4	-1.9	2.1	-18.4	28.1	0.225	/	/
Cc1cccc(N2C(=O)NC(=O)/C(=C\c3cccn3-c3ccc(Cl)cc3)C2=O)c1	419.1*	-3.4	13.9	39.8*	72.8*	-0.32	21.6	/	Mdm2 MdmX conf=39.8;FLuc counter=69.2*
CCCCCCn1c(O)c(C=NC2CCCCC2N)c(=O)[nH]c1=O (centres undefined)	-0.8	30.1*	/	-13.8	-14.5	0.738	/	14.3
O=C1NC(=O)N(Cc2ccccc2Cl)C(=O)/C1=C/c1cccs1	52.4*	47.5*	39.6	-76.0	36.9	0.488	49.9*	74.0*
CN(C)c1ccc(/C=C/[N+](=O)[O-])cc1	18.3	58.6*	36.5	-0.1	34.9	-0.623	/	32.9*
NS(=O)(=O)c1ccc(N=Cc2c(O)n(C3CCCCC3)c(=O)n(C3CCCCC3)c2=O)cc1	2.9	46.0*	7.0	-74.2	40.4	1.53	/	40.4*
CC1CCC/C=C/C2CC(O)CC2C(O)/C=C/C(=O)O1 (centres undefined)	123.2*	17.9	23.1	-3.5	96.3*	0.33	103.0*	/	Mdm2 MdmX conf=100.0*;FLuc counter=51.9*
O=C1NC(=O)C(=Cc2ccc(-c3ccc(Cl)cc3)o2)C(=O)N1	71.3*	0.4	59.7*	/	52.7*	/	74.8*	/	Mdm2 MdmX conf=6.2
Cc1ccc(OCCn2cccc2/C=C2/C(=O)NC(=O)N(Cc3ccco3)C2=O)cc1	1.6	-1.5	9.0	-13.0	9.6	0.178	/	/
CCN1CCN(c2nc3c(c(=O)[nH]2)CCCC3)CC1	0.4	-0.6	7.6	-18.1	-8.7	-1.14	/	/
CCCCCCn1c(=O)c(C(=O)Nc2ncccc2C)c(O)c2ccccc21	60.8*	36.1*	-6.0	/	4.6	/	27.2	/
COc1ccc(/C=N\N=C(N)N)cc1	0.2	0.2	-9.7	-10.8	-21.2	-0.058	/	/
O=C1NC(=O)N(Cc2ccc(F)cc2)C(=O)/C1=C/c1cccs1	8.1	38.6*	21.8	-11.4	32.3	1.02	/	39.9*
Cc1ccc(-c2cc(-c3ccc(C)cc3)[n+](-c3ccc(C(=O)O)cc3)c(-c3ccc(C)cc3)c2)cc1	-0.4	-1.0	-0.4	/	8.8	/	/	/
Cc1ccc(C[n+]2c(-c3ccc(C)cc3)cc(-c3ccc(C)cc3)cc2-c2ccc(C)cc2)cc1	76.8*	42.3*	-10.8	/	100.3*	/	237.5*	19.3	Mdm2 MdmX conf=97.8*;FLuc counter=8.5
COc1ccccc1NP1(=O)OCC(C)([N+](=O)[O-])CO1 (centres undefined)	/	/	-3.6	/	/	/	/	/
CN1C(=O)NC(=O)/C(=C\C=C\c2ccccc2[N+](=O)[O-])C1=O	202.6*	-5.9	/	2.7	32.4	-1.53	262.7*	/
CCn1cc(CN2CCCC(C(=O)c3sccc3C)C2)cn1 (centres undefined)	0.9	-0.9	-5.7	-5.7	2.0	-1.02	/	/
CC(C)c1ccc(-n2c(O)c(C=NC(CCS(C)=O)C(=O)O)c(=O)[nH]c2=S)cc1 (centres undefined)	-1.9	-0.4	6.3	-9.4	3.1	-1.29	/	/
O=C1NC(=O)N(c2ccccc2)C(=O)/C1=C/C=C/c1ccco1	62.2*	-4.6	58.9*	9.8	-6.6	-2.2	256.1*	/
O=C(COc1ccc2ccccc2c1)N1CCN(Cc2c[nH]c3ccccc23)CC1	76.0*	20.4	9.5	-6.8	22.1	0.251	42.9*	/
COc1ccc(CCNCc2cccn2C)cc1OC	2.4	-2.2	-3.9	/	10.1	/	/	/
CN(C)c1ccc(/C=C/C=C2/C(=O)NC(=O)N(c3ccccc3)C2=O)cc1	/	/	-603.0	6.0	/	-0.267	/	/
C=CCN1C(=O)/C(=C/c2ccc3c(c2)CCCN3CCC)C(=O)NC1=S	95.0*	-0.6	0.6	-12.7	-2.6	-1.57	164.2*	/
COc1ccc(N2C(=O)/C(=C/c3ccc(C)o3)C(=O)NC2=S)cc1	433.1*	-1.0	44.3*	/	6.0	/	-9.4	/
SMILES	UPR CHOP act	UPR XBP1 act	B2AR ag	Mdm2 ligase inh	Mdm2 MdmX PPI	Dynein transport	UPR CHOP confirm	UPR XBP1 confirm	others
CCN1C(=O)/C(=C/c2ccc3c(c2)CCN3CCCCl)C(=O)NC1=S	/	/	0.8	-13.1	/	-1.33	/	/
NC(N)=N/N=C/c1ccc(N(c2ccccc2)c2ccccc2)cc1	74.2*	61.8*	38.1	/	96.7*	/	31.1	2.9	Mdm2 MdmX conf=99.5*;FLuc counter=29.9
CCc1ccc(N2C(=O)NC(=O)/C(=C\c3cccn3CCOc3ccc(C(C)C)cc3)C2=O)cc1	23.1	51.4*	6.0	-13.4	5.0	-0.511	/	41.4*
CN1CCN2c3ccc(N)cc3CC3(C(=O)NC(=O)NC3=O)C2C1 (centres undefined)	/	/	-2.1	-1.8	/	-0.104	/	/
CCn1c(O)c(C=Nc2ccc(S(N)(=O)=O)cc2)c(=O)n(CC)c1=S	4.6	-1.2	-4.0	-6.3	33.8	1.15	/	/
CC1CN=C(NCc2ccccc2)S1 (centres undefined)	0.3	-0.8	1.1	-14.1	0.7	-0.534	/	/
O=C1NC(=O)C(CCc2ccncc2)(Cc2ccc([N+](=O)[O-])cc2)C(=O)N1	-1.5	-2.0	24.4	/	11.1	-0.354	/	/
Cc1ccccc1NP(=O)(Oc1ccccc1F)Oc1ccccc1F	0.7	-3.4	6.5	1.1	-0.1	0.951	/	/
CCCC[C@@H](C)C[C@@H](C)C(=O)N(C)[C@@H](CC(C)C)C(=O)N[C@H](C(=O)N(C)[C@H](C(=O)N1C[C@@H](O)C[C@H]1C(=O)N1C(=O)C=C[C@@H]1C)C(C)C)C(C)OC(C)=O (some centres undefined)	73.0*	50.8*	35.9	/	94.7*	/	46.1*	74.0*	Mdm2 MdmX conf=97.3*;FLuc counter=55.4*
COC(=O)C1=C(c2cc3ccccc3s2)C[C@@H]2CC[C@H]1N2C(=O)NCc1ccc(F)cc1	1.8	0.3	6.0	/	-16.9	/	/	/

Screens (PubChem BioAssay)
